Published values of several laboratories.
Lines come from different studies, so protocols differ.
RET V804L: Proto-oncogene tyrosine-protein kinase receptor Ret (RET, Homo sapiens, UniProt P07949, V804L)
RET: Proto-oncogene tyrosine-protein kinase receptor Ret (RET, Homo sapiens, UniProt P07949)
RET M918T: Proto-oncogene tyrosine-protein kinase receptor Ret (RET, Homo sapiens, UniProt P07949, M918T)
RET V804M: Proto-oncogene tyrosine-protein kinase receptor Ret (RET, Homo sapiens, UniProt P07949, V804M)

SMILES	target	assay	setting	remaining binding [%]
Cc1noc([C@H]2C[C@@H](c3ccc(C(F)(F)F)cc3)CN(C(=O)N3CCS(=O)(=O)C3)C2)n1	RET V804L	cell-free assay, competition with immobilised ligand	1 µM	100
c1cncc(-c2cccc(Nc3nccc(NC4CCCCC4)n3)c2)c1	RET	binding, competition with immobilised ligand	10 µM	14
CCc1ccccc1C(=O)Nc1n[nH]c2c(C)c(F)c(C3C(C#N)=C(C)N(C)C(C)=C3C#N)cc12	RET V804L	cell-free assay, competition with immobilised ligand	1 µM	25
CN(CCCC(F)(F)F)c1nccc(-c2cnn3ncccc23)n1	RET M918T	binding	1 µM	99
O=C(NCCCN1CCOCC1)c1ccc(Nc2nccc(-c3cc4ccccc4s3)n2)cc1	RET M918T	binding, competition with immobilised ligand	1 µM	93
O=C(NCC1CCOCC1)c1n[nH]cc1NC(=O)c1c(F)cccc1F	RET M918T	binding, competition with immobilised ligand	1 µM	96
N#Cc1ccccc1CSc1nnc2c(n1)[nH]c1ccccc12	RET	binding, competition with immobilised ligand	10 µM	89
C[C@H]1CCN(c2nccc(-c3cnn4ncccc34)n2)C1	RET	binding	1 µM	97
C[C@@H]1CN(c2cc(-c3nn(C)c4ccc(OC5(C)CC5)cc34)ncn2)C[C@H](C)O1	RET V804L	cell-free assay, competition with immobilised ligand	1 µM	72
CNC(=O)[C@@H]1CC[C@@H](n2c(-c3ccc4cnccc4c3)nc3ccc(C(=O)NCc4cccc(C(N)=O)c4)cc32)C1	RET V804L	binding, competition with immobilised ligand	1 µM	94
CN1CCN(c2ccc(Nc3nccc(-c4cccc([N+](=O)[O-])c4)n3)cc2C(F)(F)F)CC1	RET V804L	binding	10 µM	41
COc1cnc(Nc2cccc(S(N)(=O)=O)c2)nc1N1CCN(c2ccccc2)CC1	RET M918T	binding, competition with immobilised ligand	1 µM	49
COc1cccc(CNC(=O)c2nc3scc(COCc4ccc(C(=O)O)cc4)c3c(=O)[nH]2)c1	RET V804M	cell-free assay, competition with immobilised ligand	1 µM	95.3
CC1CCCN1c1nccc(-c2cnn3ncccc23)n1 (stereo not drawn)	RET	binding	1 µM	100
COc1cc(-c2cn(C3CCc4c(F)cccc4N(CC(F)(F)F)C3=O)nn2)ccc1-n1cnc(C)c1 (stereo not drawn)	RET V804M	cell-free assay, competition with immobilised ligand	1 µM	88
C[C@@H](c1ccc(-n2cnc3c(N)ncnc32)cc1)N1CCc2nn(C)c(Cc3ccccc3)c2C1=O	RET	binding, competition with immobilised ligand	0.1 µM	81
N[C@@H]1CCN(c2nccc(-c3cnn4ncccc34)n2)C1	RET V804L	binding	1 µM	94
O=C(N[C@H]1CCCCC/C=C\C2C[C@@]2(C(=O)O)NC(=O)[C@@H]2C[C@@H](Oc3ccncc3)CN2C1=O)OC1CCCC1 (stereo partly drawn)	RET M918T	binding, competition with immobilised ligand	1 µM	96
FC(F)(F)Oc1cccc(-c2cnc3ccc(-c4ccncc4)nn23)c1	RET	cell-free assay, competition with immobilised ligand	5 µM	86
CC(C)CC(=O)N1CCc2nc(-c3ccc(Br)cc3)nc(N(C)Cc3ccccc3)c2C1	RET V804M	cell-free assay, competition with immobilised ligand	0.1 µM	82
O=C(c1ccc(Nc2ncc(Cl)c(-c3cc4ccccc4s3)n2)cc1)N1CCC(N2CCCC2)CC1	RET V804M	binding, competition with immobilised ligand	1 µM	37
Cc1cnn2ncc(-c3ccnc(N(C)C)n3)c2c1	RET M918T	binding	1 µM	100
Cc1cnc(Nc2ccc(C(=O)N3CCC(N4CCCC4)CC3)cc2)nc1-c1cc2ccccc2s1	RET V804M	binding, competition with immobilised ligand	1 µM	25
c1cnn2ncc(-c3ccnc(N4CCC45COC5)n3)c2c1	RET V804M	binding	1 µM	100
